{
  "source": "ChEMBL document CHEMBL1136009",
  "about": "“Novel p53 inactivators with neuroprotective action: syntheses and pharmacological evaluation of 2-imino-2,3,4,5,6,7-hexahydrobenzothiazole and 2-imino-2,3,4,5,6,7-hexahydrobenzoxazole derivatives” (J Med Chem, 2002)",
  "key": {"[1]": {"tested_on": "PC-12", "assay": "Effective concentration to induce 50 % protection of rat PC12 cells from camptothecin-induced cell death", "format": "functional, cell-based", "procedure,_shortened": "(§1)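 PC12 cells grown in RPMI1640 with 10% horse serum and 5% fetal calf serum to 70–80% confluence, seeded at 2.2×10^4 cells/mL, grown 12 h. Pretreated 6 h with compound (100–400 nM, 0.4% DMSO final), then camptothecin 40 μM for 24 h. Live cells read by BCECF AM (5 μM, 45 min) fluorescence, ex 490/em 535 nm. EC25/EC50 from logit plot versus log concentration, n = 3.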"}, "[2]": {"tested_on": "PC-12", "assay": "Effective concentration to induce 25 % protection of rat PC12 cells from camptothecin-induced cell death", "format": "functional", "procedure,_shortened": "as §1"}, "[3]": {"assay": "Neuroprotective action against glutamate (20 uM) induced cell death in hippocampal neurons", "format": "functional, Rattus norvegicus, Hippocampus", "procedure,_shortened": "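E18 Sprague–Dawley rat hippocampal cultures (9–10 days old) were pretreated with compound (0.04 μM) 1 h before glutamate in Locke's medium; glutamate came from a fresh 200× saline stock. Viable neurons in premarked fields were counted before treatment and 24 h after insult onset, judged by neurite and soma morphology. Results are given as percent survival, mean ± SD.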"}, "[4]": {"assay": "Neuronal survival of cells in response to compound (100 nM) addition to camptothecin (5 uM) to hippocampal neurons", "format": "functional, Rattus norvegicus, Hippocampus", "procedure,_shortened": "(§2)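 Primary hippocampal cultures from embryonic day 18 Sprague–Dawley rats, used at 9–10 days in Neurobasal/B-27 medium. Compound added 1 h before the DNA-damaging agent (camptothecin or etoposide); the agents were made as 500× DMSO stocks. Viable neurons (intact neurites, smooth round soma) were counted in premarked fields before treatment and 24 h after. Results are given as percent survival, mean ± SD.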"}, "[5]": {"assay": "Neuronal survival of cells in response to compound (100 nM) addition to etoposide (2.5 uM) to hippocampal neurons", "format": "functional, Rattus norvegicus, Hippocampus", "procedure,_shortened": "as §2"}, "[6]": {"assay": "Neuronal survival of cells in response to compound (100 nM) addition to etoposide (2.5 uM) to rat hippocampal neurons", "format": "functional, Hippocampus", "procedure,_shortened": "as §2"}, "[7]": {"assay": "Neuronal survival of cells in response to compound (100 nM) addition to camptothecin (5 uM) to rat hippocampal neurons", "format": "functional, Hippocampus", "procedure,_shortened": "as §2"}},
  "note": "pEC50: −log10 of the molar value.",
  "data": [
    {"smiles": "N=c1sc2c(n1CC(=O)c1ccc(F)cc1)CCCC2", "values": [
      {"measurement": "pEC50", "setting": "[1]", "value": 6.42},
      {"measurement": "EC25", "setting": "[2]", "value": 300, "unit": "nM"}
    ]},
    {"smiles": "Nc1nc2c(s1)CCCC2", "values": [
      {"measurement": "pEC50", "setting": "[1]", "value": 5.06},
      {"measurement": "EC25", "setting": "[2]", "value": 855, "unit": "nM"}
    ]},
    {"smiles": "Br.CCC(=O)Cn1c2c(sc1=N)CCCC2", "values": [
      {"measurement": "Survival", "setting": "[3]", "value": 43, "unit": "%"},
      {"measurement": "pEC50", "setting": "[1]", "value": 6.24},
      {"measurement": "Survival", "setting": "[4]", "value": 65, "unit": "%"},
      {"measurement": "Survival", "setting": "[5]", "value": 71, "unit": "%"},
      {"measurement": "EC25", "setting": "[2]", "value": 410, "unit": "nM"}
    ]},
    {"smiles": "COc1ccc(C(=O)Cn2c3c(sc2=N)CCCC3)cc1", "values": [
      {"measurement": "pEC50", "setting": "[1]", "value": 6.74},
      {"measurement": "EC25", "setting": "[2]", "value": 150, "unit": "nM"}
    ]},
    {"smiles": "N=c1sc2c(n1CC(=O)c1ccccc1)CCCC2", "values": [
      {"measurement": "pEC50", "setting": "[1]", "value": 6.77},
      {"measurement": "EC25", "setting": "[2]", "value": 80, "unit": "nM"}
    ]},
    {"smiles": "N=c1sc2c(n1CC(=O)c1ccc(Cl)cc1)CCCC2", "values": [
      {"measurement": "pEC50", "setting": "[1]", "value": 6.72},
      {"measurement": "EC25", "setting": "[2]", "value": 120, "unit": "nM"}
    ]},
    {"smiles": "CCC(=O)Cn1c2c(oc1=N)CCCC2", "values": [
      {"measurement": "pEC50", "setting": "[1]", "value": 6.84}
    ]},
    {"smiles": "COc1ccccc1C(=O)Cn1c2c(sc1=N)CCCC2", "values": [
      {"measurement": "pEC50", "setting": "[1]", "value": 6.46},
      {"measurement": "EC25", "setting": "[2]", "value": 250, "unit": "nM"}
    ]},
    {"smiles": "Cc1ccc(C(=O)Cn2c3c(oc2=N)CCCC3)cc1", "values": [
      {"measurement": "pEC50", "setting": "[1]", "value": 7.15},
      {"measurement": "EC25", "setting": "[2]", "value": 35, "unit": "nM"}
    ]},
    {"smiles": "Br.Cc1ccc(C(=O)Cn2c3c(sc2=N)CC(C)CC3)cc1", "note": "(configuration not stated)", "values": [
      {"measurement": "pEC50", "setting": "[1]", "value": 6.52},
      {"measurement": "Survival", "setting": "[6]", "value": 60, "unit": "%"},
      {"measurement": "EC25", "setting": "[2]", "value": 100, "unit": "nM"},
      {"measurement": "Survival", "setting": "[7]", "value": 29, "unit": "%"}
    ]},
    {"smiles": "N=c1sc2c(n1CC(=O)c1ccc(-c3ccccc3)cc1)CCCC2", "values": [
      {"measurement": "pEC50", "setting": "[1]", "value": 6.11},
      {"measurement": "EC25", "setting": "[2]", "value": 340, "unit": "nM"}
    ]},
    {"smiles": "N=c1sc2c(n1CC(=O)c1ccc([N+](=O)[O-])cc1)CCCC2", "values": [
      {"measurement": "pEC50", "setting": "[1]", "value": 6.39},
      {"measurement": "EC25", "setting": "[2]", "value": 230, "unit": "nM"}
    ]},
    {"smiles": "COc1cccc(C(=O)Cn2c3c(sc2=N)CCCC3)c1", "values": [
      {"measurement": "pEC50", "setting": "[1]", "value": 6.38},
      {"measurement": "EC25", "setting": "[2]", "value": 340, "unit": "nM"}
    ]},
    {"smiles": "CCOC(=O)Cn1c2c(sc1=N)CCCC2", "values": [
      {"measurement": "pEC50", "setting": "[1]", "value": 6.23},
      {"measurement": "EC25", "setting": "[2]", "value": 230, "unit": "nM"}
    ]},
    {"smiles": "Br.N=c1sc2c(n1Cc1ccccc1)CCCC2", "values": [
      {"measurement": "Survival", "setting": "[3]", "value": 43, "unit": "%"},
      {"measurement": "pEC50", "setting": "[1]", "value": 6.13},
      {"measurement": "Survival", "setting": "[4]", "value": 61, "unit": "%"},
      {"measurement": "Survival", "setting": "[5]", "value": 78, "unit": "%"},
      {"measurement": "EC25", "setting": "[2]", "value": 415, "unit": "nM"}
    ]}
  ]
}
